According to publication PMC7445463 (Diabetologia, 2020):
Ends that are not written are not given here.

How the values were obtained:
[1] = DIO-NASH biopsy-confirmed mouse model; type: in vivo
Outline: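 Male C57BL/6JRj mice fed AMLN diet (40% fat with trans-fat, 20% fructose, 2% cholesterol) for 33 weeks, then liver-biopsied. Only mice with steatosis score ≥2 and fibrosis stage ≥F1 were stratified into groups (n=12-13). Groups received vehicle or test compound at 10 or 30 mg/kg for a further 12 weeks.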

[2] = CDHFD-induced NASH and fibrosis mice; type: in vivo, mouse
[3] = tested on: isolated diabetic mouse hearts; experiment: Langendorff-perfused db/db hearts, stable isotope analysis; conditions: 10 μM Cariporide
SD rat islets = experiment: Perifusion of rat islets, GSIS; type: cell-based; conditions: for potentiation of GSIS at low concentrations: 10-100 pM
[4] = 6-day s.c. GIP infusion crossover study, T1D; type: in vivo, human
[5] = tested on: obese T2DM and lean subjects; experiment: GIP infusion, tissue blood flow; type: in vivo, human
[6] = tested on: mouse hypothalamic (mHypoA) and human (SH-SY5Y) neuronal cells; experiment: Resistin overexposure of neuronal cells; type: cell-based; conditions: for resistin-dependent neuronal inflammation and IR: pharmacological inhibition
[7] = tested on: patients with type 2 diabetes; experiment: Network meta-analysis of antidiabetic medications on blood pressure; parameters: species or system human; conditions: network meta-analysis
[8] = 12 week L-carnitine treatment in type 2 diabetes patients; type: in vivo, human; conditions: after 12 weeks
Outline: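 32 patients with type 2 diabetes treated with L-carnitine for 12 weeks, with plasma free carnitine checked for compliance. Two-step hyperinsulinemic-euglycemic clamp (10 then 40 mU/m2/min) with D-[6,6-2H2]-glucose tracer gave hepatic (EGP suppression) and peripheral sensitivity. Vastus lateralis acetylcarnitine by T1-edited long-TE (350 ms) 1H-MRS at rest and after 30 min cycling at 70% Wmax. IHL by 1H-MRS. All measured before and after.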

[9] = 48-week tofogliflozin vs glimepiride trial in T2D with NAFLD; type: in vivo, human; conditions: after 48 weeks; for AST: baseline 55.4 ± 41.8 / 49.7 ± 46.8; for ALT: baseline 72.2 ± 60.5 / 76.4 ± 77.8; for body weight: baseline 78.7 ± 17.7 / 81.3 ± 19.2; for HbA1c: baseline tofogliflozin 8.0 ± 0.5, glimepiride 8.4 ± 0.9
[10] = Nasal vs injectable glucagon, insulin-induced hypoglycaemia; type: in vivo, human
[11] = Insulin icodec vs IGlar U100 26-week phase 2 trial; type: in vivo, human
Outline: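 Randomized, double-blind, double-dummy, treat-to-target phase 2 trial lasting 26 weeks. Participants were insulin-naïve adults with T2D and HbA1c 7.0-9.5% on metformin ± DPP4i, randomized 1:1 (n=247). Starting doses were 70 U once weekly or 10 U once daily, titrated weekly to a pre-breakfast SMBG target of 3.9-6.0 mmol/L. The primary endpoint was HbA1c change from baseline to week 26; FPG and mean weekly dose over the last two weeks were secondary.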

[12] = EXSCEL post-hoc analysis, eGFR slope and UACR; type: in vivo, human
[13] = resistin overexposure, neuronal cells

O=S(=O)(Nc1cc(Cl)c(Oc2cnc3ccccc3c2)c(Cl)c1)c1ccc(Cl)cc1Cl [CHS-131]
lower plasma aspartate transaminase ([1]; high dose): 29%
lower total cholesterol ([1]; high dose): 20%
increase of plasma adiponectin ([1]; high dose 30 mg/kg): 137%
lower plasma alanine transaminase ([1]; high dose 30 mg/kg, 12 weeks): 37%
increase of plasma adiponectin ([1]; low dose 10 mg/kg): 114%
Galectin-3 ([1]; trend): -18%
hydroxyproline ([1]; trend): -28%

O=C(O)c1ccnc(N2CC(O)(c3ccc(OCc4c(-c5c(Cl)cccc5Cl)noc4C4CC4)cc3Cl)C2)c1 [CIL, Cilofexor]
hepatic TG vs vehicle ([2]; CDHFD 14 weeks, treatment last 6 weeks): 2.6%
collagen-1α1 gene expression vs vehicle ([2]; mouse, in vivo): -37.5%
hepatic F4/80 gene expression vs vehicle ([2]; mouse, in vivo): -1.6%
hepatic IL-1β gene expression vs vehicle ([2]; mouse, in vivo): -37.5%
hepatic TBARS vs vehicle ([2]; mouse, in vivo): 11.0%
hepatic hydroxyproline vs vehicle ([2]; mouse, in vivo): -13.7%

CC(C)c1ccc(C(=O)NC(=N)N)cc1S(C)(=O)=O [Cariporide]
Empa effects on lactate labeling and G6P [3]: mitigated

CC[C@H](C)[C@H](NC(=O)[C@H](CO)NC(=O)[C@H](Cc1ccc(O)cc1)NC(=O)[C@H](CC(=O)O)NC(=O)[C@H](CO)NC(=O)[C@@H](NC(=O)[C@H](Cc1ccccc1)NC(=O)[C@@H](NC(=O)CNC(=O)[C@H](CCC(=O)O)NC(=O)[C@H](C)NC(=O)[C@@H](N)Cc1ccc(O)cc1)[C@@H](C)O)[C@@H](C)CC)C(=O)N[C@@H](C)C(=O)N[C@@H](CCSC)C(=O)N[C@@H](CC(=O)O)C(=O)N[C@@H](CCCCN)C(=O)N[C@H](C(=O)N[C@@H](Cc1c[nH]cn1)C(=O)N[C@@H](CCC(N)=O)C(=O)N[C@@H](CCC(N)=O)C(=O)N[C@@H](CC(=O)O)C(=O)N[C@@H](Cc1ccccc1)C(=O)N[C@H](C(=O)N[C@@H](CC(N)=O)C(=O)N[C@@H](Cc1c[nH]c2ccccc12)C(=O)N[C@@H](CC(C)C)C(=O)N[C@@H](CC(C)C)C(=O)N[C@@H](C)C(=O)N[C@@H](CCC(N)=O)C(=O)N[C@@H](CCCCN)C(=O)NCC(=O)N[C@@H](CCCCN)C(=O)N[C@@H](CCCCN)C(=O)N[C@@H](CC(N)=O)C(=O)N[C@@H](CC(=O)O)C(=O)N[C@@H](Cc1c[nH]c2ccccc12)C(=O)N[C@@H](CCCCN)C(=O)N[C@@H](Cc1c[nH]cn1)C(=O)N[C@@H](CC(N)=O)C(=O)N[C@H](C(=O)N[C@H](C(=O)N[C@@H](CCC(N)=O)C(=O)O)[C@@H](C)O)[C@@H](C)CC)C(C)C)[C@@H](C)CC [GIP]
potentiation of GSIS at low concentrations (SD rat islets): potentiated GSIS
increase of daytime time in range (3.9-[…]) vs placebo ([4]; 6 pmol/kg/min s.c., 6 days, mean ± SEM): 160 ± 74 min/day
decrease of 24-hour diastolic blood pressure ([4]; in vivo): 3.1 ± 1.3 mmHg
decrease of 24-hour systolic blood pressure ([4]; in vivo): 5.8 ± 2.6 mmHg
SAT blood flow increase from baseline ([5]; GIP infusion, operated subjects): 143%
VAT blood flow increase from baseline ([5]; GIP-infusion, control): 234%
SAT blood flow increase from baseline ([5]; GIP-infusion, controls): 385%
SAT blood flow increase from baseline ([5]; GIP-infusion, obese): 119%
VAT blood flow increase from baseline ([5]; GIP-infusion, obese): 105%

CCOC(=O)C1=CCCC[C@H]1S(=O)(=O)Nc1ccc(F)cc1Cl [TAK-242]
resistin-dependent neuronal inflammation and IR [6]: prevents

Cc1ccc([C@@H]2O[C@H](CO)[C@@H](O)[C@H](O)[C@H]2O)cc1Cc1ccc(-c2ccc(F)cc2)s1 [canagliflozin]
diastolic blood pressure, mean difference versus placebo [7]: -1.42 mmHg

C[N+](C)(C)C[C@H](O)CC(=O)[O-] [carnitine, L-carnitine]
resting skeletal muscle acetylcarnitine ([8]; before 1.18±0.13): 1.54±0.17 mmol/kgww
post-exercise skeletal muscle acetylcarnitine ([8]; before 3.70±0.22): 4.53±0.30 mmol/kgww
plasma glucose ([8]; before 8.1±0.3): 7.7 ± 0.3 mmol/L
ΔRd (peripheral insulin sensitivity) ([8]; before 10.53±1.85): 13.83 ± 2.02 µmol/kg/min
intrahepatic lipid content (IHL) ([8]; before 14.7±2.6): 12.8±2.2%
EGP suppression (hepatic insulin sensitivity) ([8]; before 31.9 ±2.9): 39.9±3.2%

CCOc1ccc(Cc2cc([C@@H]3O[C@H](CO)[C@@H](O)[C@H](O)[C@H]3O)ccc2Cl)cc1 [dapagliflozin]
diastolic blood pressure, mean difference versus placebo [7]: -1.48 mmHg
increase in hepatic lipid content (HCL) (CON-D and T2DM-D, non-significant): 20%
decrease in hepatic glycogen (T2DM-D, T2DM-P -6±0.02): -10±0.02%
glycogenolysis (both groups): no impact
EGP higher following administration (single dose 10mg): 25%

CCC1=C(C)CN(C(=O)NCCc2ccc(S(=O)(=O)NC(=O)N[C@H]3CC[C@H](C)CC3)cc2)C1=O [glimepiride]
AST [9]: 52.3 ± 37.6 IU/L
ALT [9]: 78.9 ± 68.7 IU/L
body weight [9]: 81.9 ± 21.1 kg
HbA1c [9]: 7.5 ± 0.6%

CCCCCCC(=O)CCCCCC/C=C/C[C@@H](O)[C@H](O)[C@@](N)(CO)C(=O)O [myriocin]
resistin-dependent neuronal inflammation and IR [6]: prevents

CCc1ccc(Cc2ccc3c(c2)[C@]2(OC3)O[C@H](CO)[C@@H](O)[C@H](O)[C@H]2O)cc1 [tofogliflozin]
stage score ([9]; baseline 1.6 ± 1.1): 1.1 ± 1.3
grade score ([9]; baseline 1.7 ± 0.9): 0.9 ± 0.8
AST [9]: 27.2 ± 22.4 IU/L
ALT [9]: 33.1 ± 31.5 IU/L
body weight [9]: 73.3 ± 18.3 kg
HbA1c [9]: 6.9 ± 1.2%
steatosis score ([9]; tofogliflozin baseline 2.0 ± 0.7): 1.2 ± 0.4

GIP(3-30)
insulin secretion in response to glucose alone (SD rat islets; receptor antagonists): not reduced

glucagon [injectable glucagon]
geometric least square mean maximal blood glucose (BGMAX) ([10]; in vivo): 11.4 mmol/L
headache ([10]; in vivo): 5.8%
mean time to treatment success ([10]; in vivo): 10.4 min
nausea ([10]; in vivo): 28.8%
vomiting ([10]; in vivo): 11.5%
patients achieving treatment success ([10]; within 15 minutes, T1D or T2D): 97.0%

glucagon-like peptide-1 (HAEGTFTSDVSSYLEGQAAKEFIAWLVKGR; ends and bridges not checked; UniProt P01275 98-127, looked up) [GLP-1]
potentiation of GSIS at low concentrations (SD rat islets): no such effect

insulin glargine U100 [IGlar U100]
estimated mean HbA1c at week 26 ([11]; baseline 8.1 icodec, 8.0 IGlar U100): 6.9%
estimated mean FPG at week 26 ([11]; in vivo): 7.05 mmol/L
estimated mean weekly insulin dose, last two weeks ([11]; in vivo): 284 U/week
level 2 and 3 hypoglycaemia ([11]; on-treatment period): 46 events per 100 patient years of exposure
estimated mean change in HbA1c from baseline ([11]; week 26): -1.15 %-points

once-weekly exenatide [EQW]
reduction of UACR vs placebo ([12]; baseline UACR>30 mg/g): 28.2%
reduction of UACR vs placebo ([12]; baseline UACR>100 mg): 22.5%
eGFR slope vs placebo ([12]; baseline UACR>100mg/g, 95% CI 0.24-1.34): +0.79 mL/min/1.73m2/year
reduction of UACR vs placebo ([12]; baseline UACR>200 mg): 34.5%
eGFR slope vs placebo ([12]; baseline UACR>200mg/g, 95% CI 0.57-2.06): +1.32 mL/min/1.73m2/year

B1: resistin: "circulating factors originated from adipose tissue and immune cells"; "a key mediator linking obesity to IR" (protein, UniProt Q9HD89 19-108, looked up)
Resistin: KTLCSMEEAINERIQEVAGSLIFRAISSIGLECQSVTSRGDLATCPRGFAVTGCTCGSACGSWDVRAETTCHCQCAGMDWTGARCCRVQP
increased expression of IL6 [6, 13]: 89.93%
inhibition of insulin-dependent phosphorylation of Akt [6, 13]: 40.6%
